The source of these data is ChEMBL document CHEMBL3286132, “Syntheses, characterization and evaluation of novel 2,6-diarylpiperidin-4-ones as potential analgesic-antipyretic agents” (Eur J Med Chem, 2014).

The nature of data set [1]: Hydrolysis of the compound in simulated intestinal fluid at 10 mg after 120 mins by spectrophotometry. The data set is classed as ADME. The settings on record: read-out: Drug degradation. In short, it runs like this: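 Samples shaken on an orbital shaker at 37 ± 2 °C in simulated intestinal fluid. Aliquots were drawn at 0, 15, 30, 45, 60, 75, 90, 105 and 120 min, then diluted, filtered and read spectrophotometrically at each compound's λmax. % hydrolysed = (A0 − A120)/A0 × 100.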

The nature of data set [2]: Partition co-efficient, log P of the compound in ocatanol-water by shake flask method. The data set is classed as physicochemical. The conditions noted are these: octanol/water. The procedure, abridged:
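Shake-flask method: 2 mg dissolved in 50 ml water plus 50 ml octanol, shaken 30 min and left 24 h to equilibrate. Phases were separated, and octanol-phase concentration was taken from absorbance against a standard curve. Log P was calculated from that concentration.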

Data set [3] has as its system Rattus norvegicus. In words: Antipyretic activity in Wistar rat assessed as reduction in Brewer's yeast-induced hyperthermia measured as rectal temperature at 60 mg/kg, po administered 18 hrs post challenge measured after 1 hr post dose (reference value: 39.300 +/- 0.071 degC). The data set is classed as functional. In short, it runs like this: (§1)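 Male Wistar rats (200-300 g), fasted, groups of 5. Fever induced by sc 15% brewer's yeast in normal saline (10 ml/kg). Rectal temperature taken with a digital thermometer inserted about 7 mm. After 18 h, rats at 38 °C or above were used. Dosed orally as suspension in 0.5% CMC; vehicle controls. Temperature then read at set times after dosing. Values are means of five.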

In data set [4] the test system is Mus musculus. Kind of data set: Analgesic activity in albino mouse assessed as inhibition of acetic acid-induced writhing at 60 mg/kg, po administered 1 hr prior challenge relative to control. The data set is classed as functional. In short, it runs like this: (§2)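 Male albino mice (25-30 g), fasted 20-24 h, groups of 5. Dosed orally as suspension in 0.5% sodium CMC; vehicle controls. 1 h later, 1% acetic acid in normal saline (10 ml/kg) given ip. Starting 5 min after injection, writhes counted over 30 min. Percent inhibition calculated from group mean writhes versus control.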
Background: An intraperitoneal irritant provokes the stretching counted in writhing tests.

The test system of data set [5] is Rattus norvegicus. Kind of data set: Antipyretic activity in Wistar rat assessed as reduction in Brewer's yeast-induced hyperthermia measured as rectal temperature at 60 mg/kg, po administered 18 hrs post challenge measured after 2 hrs post dose (reference value: 39.320 +/- 0.102 degC). The data set is classed as functional. In short, it runs like this:
as §1

The test system of data set [6] is Rattus norvegicus. Kind of data set: Antipyretic activity in Wistar rat assessed as reduction in Brewer's yeast-induced hyperthermia measured as rectal temperature at 60 mg/kg, po administered 18 hrs post challenge measured after 3 hrs post dose (reference value: 39.400 +/- 0.071 degC). The data set is classed as functional. In short, it runs like this: as §1
Data set [7] has as its system Mus musculus. Kind of data set: Neurotoxicity in po dosed albino mouse assessed as alteration of motor activity […] by rotarod test. The data set is classed as toxicity, organism-based. The settings on record: in vivo. Background: The rotarod test checks motor coordination on a turning rod.
Data set [8] has as its system Mus musculus. Kind of data set: Analgesic activity in albino mouse assessed as inhibition of acetic acid-induced writhing at 10 mg/kg, po administered 1 hr prior challenge relative to control. The data set is classed as functional. In short, it runs like this:
as §2

In data set [9] the test system is Mus musculus. Kind of data set: Neurotoxicity in albino mouse assessed as alteration of motor activity at 2 mg/kg, po measured after 60 mins for 60 secs by rotarod test. The data set is classed as toxicity, organism-based. On the set-up: dose 2 mg/kg, route oral. The settings on record: in vivo. The procedure, abridged:
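Male albino mice on a 1 in. knurled wooden rod rotating at 6–10 rpm. Testing began 60 min after oral dosing. Neurological toxicity was defined as failure to stay on the rod for 1 min or more.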

For data set [10], the system named is Rattus norvegicus. In words: Antipyretic activity in Wistar rat assessed as reduction in Brewer's yeast-induced hyperthermia measured as rectal temperature at 150 mg/kg, po administered 18 hrs post challenge measured after 2 hrs post dose (reference value: 39.320 +/- 0.102 degC). The data set is classed as functional. The procedure, abridged: as §1
In data set [11] the test system is Rattus norvegicus. In words: Antipyretic activity in Wistar rat assessed as reduction in Brewer's yeast-induced hyperthermia measured as rectal temperature at 150 mg/kg, po administered 18 hrs post challenge measured after 1 hr post dose (reference value: 39.300 +/- 0.071 degC). The data set is classed as functional. In short, it runs like this: as §1
Data set [12] relates to Rattus norvegicus. Kind of data set: Antipyretic activity in Wistar rat assessed as reduction in Brewer's yeast-induced hyperthermia measured as rectal temperature at 150 mg/kg, po administered 18 hrs post challenge measured after 3 hrs post dose (reference value: 39.400 +/- 0.071 degC). The data set is classed as functional. The procedure, abridged:
as §1

Regarding `COc1ccc(C2C(C)C(=O)CC(c3ccc(F)cc3)N2C(=O)CN2CCN(C)CC2)cc1` (stereo not given), in [1], the degraded at 2 h was 2.51%. For the same molecule, the logP (commonly the decadic logarithm of the partition coefficient of the neutral form, usually between octanol and water) in data set [2] was 1.53. Moreover, the T came out at 38.18 °C in [3], 37.44 °C in [5] and 37.1 °C in [6]. Moreover, the inhibition in vivo – broadly, the percentage by which the read-out fell short of the control – at 60 mg/kg in data set [4] came out at 55.2%. In addition, the Activity result in data set [7] is given as “Non-toxic”.

Turning to `O=C(O)Cc1ccccc1Nc1c(Cl)cccc1Cl` [DICLOFENAC SODIUM], the inhibition in vivo at 10 mg/kg in data set [8] came to 56.5%.

`CC1C(=O)CC(c2ccc(Cl)cc2)N(C(=O)CCl)C1c1ccc(N(C)C)cc1` (stereo not given): in [1], the degraded at 2 h was 76.8%. The same molecule displayed a logP in data set [2] of 1.24. Moreover, the values for the T in [3], in data set [5] and in data set [6] were 39 °C, 38.56 °C and 37.86 °C, respectively. Further, the inhibition in vivo at 60 mg/kg in data set [4] turned out to be 17.8%. Besides, the Activity result in data set [7] is on record as “Non-toxic”.

Regarding `COc1ccc(C2C(C)C(=O)CC(c3ccc(F)cc3)N2C(=O)CCl)cc1` (stereo not given), the degraded at 2 h in data set [1] is 2.01%. This molecule returned a lipophilicity (logP) in data set [2] of 1.42. Also, the T stood at 38.58 °C in [3], 37.9 °C in data set [5] and 37.2 °C in data set [6]. In addition, the inhibition in vivo at 60 mg/kg in data set [4] stood at 51.2%. The Activity entry in [7] is “Non-toxic”.

Take `CN1C(=O)CN=C(c2ccccc2)c2cc(Cl)ccc21` [DIAZEPAM]: in data set [9], the Activity result is given as “Toxic”.

Take `CC1C(=O)CC(c2ccc(Cl)cc2)N(C(=O)CN2CCN(C)CC2)C1c1ccc(N(C)C)cc1` (stereo not given): the degraded at 2 h in data set [1] was 77.6%. Besides, in data set [2], the lipophilicity (logP) is 1.35. For the same molecule, the T in [3] was determined as 38.9 °C; in [5] it was 38.14 °C; in data set [6], 37.52 °C. Further, in data set [4], the inhibition in vivo at 60 mg/kg was found to be 28.1%. The Activity entry in [7] was “Non-toxic”.

As to `CC1C(=O)CC(c2ccc(F)cc2)N(C(=O)CCl)C1c1ccc(Cl)cc1` (stereo not given), the degraded at 2 h in data set [1] is 1.17%. For the same molecule, the logP in [2] worked out at 1.72. Further, the T is 38.14 °C in [3], 37.54 °C in data set [5] and 37.16 °C in data set [6]. In addition, the inhibition in vivo at 60 mg/kg in [4] turned out to be 57.6%. Moreover, the Activity result in data set [7] is listed as “Non-toxic”.

Regarding `CC1C(=O)CC(c2ccc(F)cc2)N(C(=O)CN2CCN(C)CC2)C1c1ccc(Cl)cc1` (stereo not given), the degraded at 2 h in data set [1] is 4.49%. Besides, in data set [2], the logP stood at 2.09. Further, the T was found to be 37.9 °C in [3], 37.16 °C in data set [5] and 37.18 °C in data set [6]. In addition, in [4], the inhibition in vivo at 60 mg/kg is 65.5%. For the same molecule, in [7], the Activity entry is on record as “Non-toxic”.

As to `COc1ccc(C2C(C)C(=O)CC(c3ccc(Cl)cc3)N2C(=O)CCl)cc1` (stereo not given), the degraded at 2 h in data set [1] is 2.68%. Besides, the logP in [2] stood at 1.29. In addition, the T in [3] is 38.76 °C; in [5], 38.36 °C; in data set [6] it was 37.2 °C. The inhibition in vivo at 60 mg/kg in [4] was 44.1%. The Activity result in [7] is given as “Non-toxic”.

As for `CC1C(=O)CC(c2ccc(Cl)cc2)N(C(=O)CCl)C1c1ccc(O)cc1` (stereo not given), the degraded at 2 h in data set [1] is 42.7%. The same molecule came in with a logP in data set [2] of 1.05. The values for the T in [3], in data set [5] and in data set [6] were 38.92 °C, 38.5 °C and 37.14 °C, respectively. Also, the inhibition in vivo at 60 mg/kg in data set [4] turned out to be 39.7%. In data set [7], the Activity entry was “Non-toxic”.

With `COc1ccc(C2C(C)C(=O)CC(c3ccc(Cl)cc3)N2C(=O)CN2CCN(C)CC2)cc1` (stereo not given), the degraded at 2 h in data set [1] is 18.8%. In addition, in data set [2], the logP came to 1.48. The T was 38.52 °C in data set [3], 37.68 °C in [5] and 37.28 °C in data set [6]. Also, the inhibition in vivo at 60 mg/kg in data set [4] was 53%. Also, the Activity entry in [7] is on record as “Non-toxic”.

As for `CC(=O)Nc1ccc(O)cc1` [ACETAMINOPHEN], the results for the T in data set [10], in data set [11] and in data set [12] were 37.14 °C, 37.88 °C and 37.1 °C, respectively.

For the molecule `CC1C(=O)CC(c2ccc(F)cc2)N(C(=O)CCl)C1c1ccc(O)cc1` (stereo not given), in data set [1], the degraded at 2 h was 43.2%. The logP in data set [2] was 1.14. In addition, the T in [3] stood at 38.72 °C; in data set [5], 38.3 °C; in data set [6], 37.16 °C. For the same molecule, in data set [4], the inhibition in vivo at 60 mg/kg was determined as 51.2%. The Activity result in data set [7] is “Non-toxic”.
